Measured values as given in ChEMBL document CHEMBL4665883, “Development of DHQ-based chemical biology probe to profile cellular targets for HBV” (Bioorg Med Chem Lett, 2020).
pEC50: −log10 of the molar value. Counter-ions that a name gives are not always drawn. Calls of active or inactive are those of the source. The rule behind the calls is not given here.

Key:
Hepatitis B virus [1] = experiment: Antiviral activity against Hepatitis B virus infected in human HepG2.2.15 cells assessed as reduction in HBV DNA level in cell supernatants incubated for 5 days by real time PCR analysis; type: functional, organism-based; conditions: HepG2.2.15, 120 h
Hepatitis B virus [2] = experiment: Antiviral activity against Hepatitis B virus infected in human HepG2.2.15 cells assessed as reduction in HBsAg level in cell supernatants incubated for 5 days by AlphaLisa assay; type: functional, organism-based; conditions: HepG2.2.15, 120 h
[3] = Cytotoxicity against human HepG2.2.15 cells assessed as reduction in cell viability; type: cell-based, HepG2 2.2.15
[4] = target: T1, Aldehyde dehydrogenase X, mitochondrial (Homo sapiens) (UniProt P30837); experiment: Binding affinity to ALDH X in human HePAD38 cells infected with HBV assessed as protein labelling at 20 uM after 1 hr by photoaffinity labelling in-situ fluorescence gel-based LC-MS/MS analysis; type: cell-based
T1 sequence (whole entry): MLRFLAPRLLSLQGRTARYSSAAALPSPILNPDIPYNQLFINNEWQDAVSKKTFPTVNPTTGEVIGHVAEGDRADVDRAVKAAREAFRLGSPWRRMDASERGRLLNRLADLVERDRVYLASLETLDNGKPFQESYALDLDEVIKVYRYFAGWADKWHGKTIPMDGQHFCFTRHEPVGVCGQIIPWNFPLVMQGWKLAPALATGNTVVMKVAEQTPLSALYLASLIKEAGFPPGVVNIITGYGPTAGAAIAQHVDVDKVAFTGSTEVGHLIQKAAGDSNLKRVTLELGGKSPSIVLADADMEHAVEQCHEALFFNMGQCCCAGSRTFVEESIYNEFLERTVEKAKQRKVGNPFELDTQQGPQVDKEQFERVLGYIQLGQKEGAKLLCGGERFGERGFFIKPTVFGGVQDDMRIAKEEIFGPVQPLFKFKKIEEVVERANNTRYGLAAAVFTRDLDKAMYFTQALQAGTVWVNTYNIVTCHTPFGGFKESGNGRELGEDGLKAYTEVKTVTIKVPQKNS
How it was run: (§1)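 Live HepAD38 cells incubated 1 h with photoaffinity probe at 20 μM final, then UV-irradiated. Cells were harvested and homogenized in HEPES lysis buffer. Lysates underwent copper-catalysed click conjugation to biotin-Diazo-azide, then large-scale affinity enrichment, with bound proteins identified by LC–MS/MS.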

[5] = target: 60 kDa heat shock protein, mitochondrial (Homo sapiens) (UniProt P10809); experiment: Binding affinity to 60 kDa HSP60 in human HePAD38 cells infected with HBV assessed as protein labelling at 20 uM after 1 hr by photoaffinity labelling in-situ fluorescence gel-based LC-MS/MS analysis; type: cell-based; how it was run: as §1
[6] = target: T2, Aldehyde dehydrogenase 1A1 (Homo sapiens) (UniProt P00352); experiment: Binding affinity to RALDH1 in human HePAD38 cells infected with HBV assessed as protein labelling at 20 uM after 1 hr by photoaffinity labelling in-situ fluorescence gel-based LC-MS/MS analysis; type: cell-based; how it was run: as §1
T2 sequence (whole entry): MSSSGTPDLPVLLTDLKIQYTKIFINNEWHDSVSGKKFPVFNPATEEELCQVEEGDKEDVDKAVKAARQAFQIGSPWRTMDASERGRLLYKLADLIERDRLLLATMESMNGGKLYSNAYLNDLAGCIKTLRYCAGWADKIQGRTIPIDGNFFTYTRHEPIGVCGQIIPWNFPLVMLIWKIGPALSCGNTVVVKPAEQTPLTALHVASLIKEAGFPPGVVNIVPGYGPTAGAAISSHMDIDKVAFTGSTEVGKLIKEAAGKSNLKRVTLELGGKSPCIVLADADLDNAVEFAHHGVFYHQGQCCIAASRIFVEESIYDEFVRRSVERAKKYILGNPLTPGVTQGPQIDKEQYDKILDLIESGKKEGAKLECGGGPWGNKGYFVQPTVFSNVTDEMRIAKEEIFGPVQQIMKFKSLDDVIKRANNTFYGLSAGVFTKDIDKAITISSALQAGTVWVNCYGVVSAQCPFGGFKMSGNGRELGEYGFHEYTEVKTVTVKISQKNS

[7] = target: T3, Isocitrate dehydrogenase [NADP], mitochondrial (Homo sapiens) (UniProt P48735); experiment: Binding affinity to IDH in human HePAD38 cells infected with HBV assessed as protein labelling at 20 uM after 1 hr by photoaffinity labelling in-situ fluorescence gel-based LC-MS/MS analysis; type: cell-based; how it was run: as §1
T3 sequence (whole entry): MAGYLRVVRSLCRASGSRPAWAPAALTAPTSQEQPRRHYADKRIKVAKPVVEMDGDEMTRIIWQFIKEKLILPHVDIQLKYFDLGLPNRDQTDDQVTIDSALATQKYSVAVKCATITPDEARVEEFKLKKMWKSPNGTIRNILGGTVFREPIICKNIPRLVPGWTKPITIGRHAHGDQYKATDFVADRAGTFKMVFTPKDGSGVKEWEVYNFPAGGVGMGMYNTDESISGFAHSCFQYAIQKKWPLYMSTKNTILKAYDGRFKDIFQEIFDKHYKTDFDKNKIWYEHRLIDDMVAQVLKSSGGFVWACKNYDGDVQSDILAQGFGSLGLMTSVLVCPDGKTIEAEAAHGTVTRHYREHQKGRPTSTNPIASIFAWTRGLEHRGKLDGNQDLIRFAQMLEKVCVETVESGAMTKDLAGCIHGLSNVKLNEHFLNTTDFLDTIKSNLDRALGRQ

[8] = target: T4, Heme oxygenase 2 (Homo sapiens) (UniProt P30519); experiment: Binding affinity to HMOX2 in human HePAD38 cells infected with HBV assessed as protein labelling at 20 uM after 1 hr by photoaffinity labelling in-situ fluorescence gel-based LC-MS/MS analysis; type: cell-based; how it was run: as §1
T4 sequence (whole entry): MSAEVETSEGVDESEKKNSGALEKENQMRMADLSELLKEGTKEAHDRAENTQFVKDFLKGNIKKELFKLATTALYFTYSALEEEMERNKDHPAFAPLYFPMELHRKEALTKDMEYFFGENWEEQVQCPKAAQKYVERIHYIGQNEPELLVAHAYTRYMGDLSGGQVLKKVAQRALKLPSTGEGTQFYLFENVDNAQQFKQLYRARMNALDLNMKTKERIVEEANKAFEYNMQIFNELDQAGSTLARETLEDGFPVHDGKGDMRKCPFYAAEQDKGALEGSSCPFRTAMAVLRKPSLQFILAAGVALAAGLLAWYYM

[9] = target: Poly(rC)-binding protein 1 (Homo sapiens) (UniProt Q15365); experiment: Binding affinity to PCBP1 in human HePAD38 cells infected with HBV assessed as protein labelling at 20 uM after 1 hr by photoaffinity labelling in-situ fluorescence gel-based LC-MS/MS analysis; type: cell-based; how it was run: as §1
[10] = target: Terminal nucleotidyltransferase 4B (Homo sapiens) (UniProt Q8NDF8); experiment: Binding affinity to PAPD5 in human HePAD38 cells infected with HBV assessed as protein labelling at 20 uM after 1 hr by photoaffinity labelling in-situ fluorescence gel-based LC-MS/MS analysis; type: cell-based; how it was run: as §1
[11] = target: Terminal nucleotidyltransferase 4A (Homo sapiens) (UniProt Q5XG87); experiment: Binding affinity to PAPD7 in human HePAD38 cells infected with HBV assessed as protein labelling at 20 uM after 1 hr by photoaffinity labelling in-situ fluorescence gel-based LC-MS/MS analysis; type: cell-based; how it was run: as §1
Chain of Terminal nucleotidyltransferase 4A (Homo sapiens) (Q5XG87 whole entry): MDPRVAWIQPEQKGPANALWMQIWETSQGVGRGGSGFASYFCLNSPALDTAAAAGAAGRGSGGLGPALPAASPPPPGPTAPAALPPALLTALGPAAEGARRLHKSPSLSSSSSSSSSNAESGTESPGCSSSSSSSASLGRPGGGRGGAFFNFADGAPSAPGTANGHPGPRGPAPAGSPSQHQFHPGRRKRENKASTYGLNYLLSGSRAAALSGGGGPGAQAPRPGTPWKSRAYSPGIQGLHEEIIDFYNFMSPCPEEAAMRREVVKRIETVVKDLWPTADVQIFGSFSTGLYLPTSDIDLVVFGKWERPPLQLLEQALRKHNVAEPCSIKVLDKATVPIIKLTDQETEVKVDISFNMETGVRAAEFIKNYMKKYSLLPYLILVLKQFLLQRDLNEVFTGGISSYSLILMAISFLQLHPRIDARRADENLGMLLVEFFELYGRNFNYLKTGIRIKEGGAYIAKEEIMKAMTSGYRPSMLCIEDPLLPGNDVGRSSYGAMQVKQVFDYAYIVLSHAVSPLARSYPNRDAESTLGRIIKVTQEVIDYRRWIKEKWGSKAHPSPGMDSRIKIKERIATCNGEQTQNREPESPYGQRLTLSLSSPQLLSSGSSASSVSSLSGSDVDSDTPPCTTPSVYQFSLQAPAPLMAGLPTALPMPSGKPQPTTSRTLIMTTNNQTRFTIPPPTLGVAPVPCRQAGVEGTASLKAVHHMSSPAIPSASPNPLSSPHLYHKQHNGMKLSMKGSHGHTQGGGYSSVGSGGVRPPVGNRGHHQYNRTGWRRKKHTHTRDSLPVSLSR

Chain of 60 kDa heat shock protein, mitochondrial (Homo sapiens) (P10809 whole entry): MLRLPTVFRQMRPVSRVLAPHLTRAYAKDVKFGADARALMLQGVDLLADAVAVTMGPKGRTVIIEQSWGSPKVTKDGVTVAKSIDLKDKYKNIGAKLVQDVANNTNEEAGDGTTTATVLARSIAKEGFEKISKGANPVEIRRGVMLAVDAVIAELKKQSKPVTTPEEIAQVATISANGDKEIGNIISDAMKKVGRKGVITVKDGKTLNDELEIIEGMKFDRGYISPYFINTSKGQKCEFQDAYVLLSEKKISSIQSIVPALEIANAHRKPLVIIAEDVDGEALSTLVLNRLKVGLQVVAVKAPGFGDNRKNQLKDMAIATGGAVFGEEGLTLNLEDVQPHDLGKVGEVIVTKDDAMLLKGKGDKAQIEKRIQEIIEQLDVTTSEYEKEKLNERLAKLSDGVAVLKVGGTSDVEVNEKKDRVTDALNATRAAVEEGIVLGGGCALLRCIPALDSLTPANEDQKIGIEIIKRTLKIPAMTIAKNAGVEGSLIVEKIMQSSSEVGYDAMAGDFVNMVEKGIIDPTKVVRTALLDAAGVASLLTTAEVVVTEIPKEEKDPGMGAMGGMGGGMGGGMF
Chain of Poly(rC)-binding protein 1 (Homo sapiens) (Q15365 whole entry): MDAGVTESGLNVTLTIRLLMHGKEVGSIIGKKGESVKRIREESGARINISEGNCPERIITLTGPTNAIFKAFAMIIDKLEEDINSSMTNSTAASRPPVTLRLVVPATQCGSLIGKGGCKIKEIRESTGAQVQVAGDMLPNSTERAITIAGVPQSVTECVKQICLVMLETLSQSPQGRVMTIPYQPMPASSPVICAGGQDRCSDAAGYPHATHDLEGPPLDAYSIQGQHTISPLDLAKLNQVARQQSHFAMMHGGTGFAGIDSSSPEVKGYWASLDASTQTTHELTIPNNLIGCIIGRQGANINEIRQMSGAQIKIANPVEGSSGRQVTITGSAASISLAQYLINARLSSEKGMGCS
Chain of Terminal nucleotidyltransferase 4B (Homo sapiens) (Q8NDF8 whole entry): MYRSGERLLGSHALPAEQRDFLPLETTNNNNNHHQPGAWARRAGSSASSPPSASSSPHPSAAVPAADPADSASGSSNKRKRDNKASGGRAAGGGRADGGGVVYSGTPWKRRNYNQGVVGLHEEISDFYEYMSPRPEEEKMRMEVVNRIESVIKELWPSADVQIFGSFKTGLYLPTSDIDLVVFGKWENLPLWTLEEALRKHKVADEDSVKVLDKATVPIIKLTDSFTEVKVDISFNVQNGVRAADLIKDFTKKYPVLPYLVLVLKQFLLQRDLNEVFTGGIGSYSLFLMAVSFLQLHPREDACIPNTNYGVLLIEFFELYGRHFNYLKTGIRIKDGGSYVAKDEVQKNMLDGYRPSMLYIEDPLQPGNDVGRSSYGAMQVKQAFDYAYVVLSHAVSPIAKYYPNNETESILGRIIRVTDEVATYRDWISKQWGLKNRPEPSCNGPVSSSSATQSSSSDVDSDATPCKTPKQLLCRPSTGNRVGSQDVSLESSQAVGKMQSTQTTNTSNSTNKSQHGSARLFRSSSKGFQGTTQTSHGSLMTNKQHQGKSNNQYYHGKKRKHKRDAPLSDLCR

| pEC50 (Hepatitis B virus [1]) | pEC50 (Hepatitis B virus [2]) | Structure (SMILES) | other results |
| --- | --- | --- | --- |
| 8.21 | 8.65 | COCCCOc1cc2c(cc1C(=O)OC)-c1cc(=O)c(C(=O)O)cn1C(C(C)C)C2 (stereo not drawn) |  |
| 7.09 | 6.52 | C#CCCC1(CCOc2cc3c(cc2C(=O)OC)-c2cc(=O)c(C(=O)O)cn2[C@@H](C(C)C)C3)N=N1 | CC50 [3]: > 150000 nM |
| 8.52 | 8.89 | COCCCOc1cc2c(cc1OC)-c1cc(=O)c(C(=O)O)cn1C(C(C)C)C2 (racemic) |  |
| 7.49 | 6.81 | COCCCOc1cc2c(cc1OCCOc1ccccc1)-c1cc(=O)c(C(=O)O)cn1C(C(C)C)C2 (stereo not drawn) |  |
| 7.05 | 6.38 | COC(=O)c1cc2c(cc1O)CC(C(C)C)n1cc(C(=O)O)c(=O)cc1-2 (stereo not drawn) |  |
| 8.49 | 8.25 | C#CCCC1(CCOc2cc3c(cc2C(=O)OC)-c2cc(=O)c(C(=O)O)cn2[C@H](C(C)C)C3)N=N1 | CC50 [3]: > 150000 nM; Activity [4]: Active; Activity [5]: Active; Activity [6]: Active; Activity [7]: Active; Activity [8]: Active; Activity [9]: Active; Activity [10]: inactive; Activity [11]: inactive |
| 6.09 | 6.43 | COCCCOc1cc2c(cc1OC)-c1cc(=O)c(-c3csc(N)n3)cn1C(C(C)C)C2 (stereo not drawn) |  |
| 8.52 | 8.24 | COC(=O)c1cc2c(cc1N1CCCC1)CC(C(C)C)n1cc(C(=O)O)c(=O)cc1-2 (stereo not drawn) |  |

| Structure (SMILES) | pEC50 (Hepatitis B virus [1]) | pEC50 (Hepatitis B virus [2]) | other results |
| --- | --- | --- | --- |
| CC(C)OC(=O)OCOP(=O)(CO[C@H](C)Cn1cnc2c(N)ncnc21)OCOC(=O)OC(C)C [TENOFOVIR DISOPROXIL FUMARATE] | 7.86 | < 6.00 |  |
